Test results as given in ChEMBL document CHEMBL1155010, “Synthesis and biological evaluation of substituted [18F]imidazo[1,2-a]pyridines and [18F]pyrazolo[1,5-a]pyrimidines for the study of the peripheral benzodiazepine receptor using positron emission tomography” (J Med Chem, 2008).

Key:
Kidney [1] = assay: Biodistribution in Sprague-Dawley rat kidney assessed per gram of tissue at 1 MBq, iv after 0.25 hrs; assay type: ADME, organism-based; conditions: in vivo
Procedure, shortened: (§1)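 Male SD rats aged 8-10 weeks got 1 MBq [18F]tracer by tail vein in 0.1 mL. Groups of n = 4 were killed (CO2, then cervical fracture) at 0.25, 0.5, 1 and 4 h. Organs were weighed and gamma counted against a diluted standard of the injectate. Results are %ID per gram wet tissue, mean with standard deviation.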

Kidney [2] = assay: Biodistribution in Sprague-Dawley rat kidney assessed per gram of tissue at 1 MBq, iv after 0.5 hrs; assay type: ADME, organism-based; conditions: in vivo; procedure, shortened: as §1
Kidney [3] = assay: Biodistribution in Sprague-Dawley rat kidney assessed per gram of tissue at 1 MBq, iv after 1 hr; assay type: ADME, organism-based; conditions: in vivo; procedure, shortened: as §1
Kidney [4] = assay: Biodistribution in Sprague-Dawley rat kidney assessed per gram of tissue at 1 MBq, iv after 4 hrs; assay type: ADME, organism-based; conditions: in vivo; procedure, shortened: as §1
Heart [5] = assay: Biodistribution in Sprague-Dawley rat heart assessed per gram of tissue at 1 MBq, iv after 0.25 hrs; assay type: ADME, organism-based; conditions: in vivo; procedure, shortened: as §1
Heart [6] = assay: Biodistribution in Sprague-Dawley rat heart assessed per gram of tissue at 1 MBq, iv after 0.5 hrs; assay type: ADME, organism-based; conditions: in vivo; procedure, shortened: as §1
Heart [7] = assay: Biodistribution in Sprague-Dawley rat heart assessed per gram of tissue at 1 MBq, iv after 1 hr; assay type: ADME, organism-based; conditions: in vivo; procedure, shortened: as §1
Heart [8] = assay: Biodistribution in Sprague-Dawley rat heart assessed per gram of tissue at 1 MBq, iv after 4 hrs; assay type: ADME, organism-based; conditions: in vivo; procedure, shortened: as §1
Lung [9] = assay: Biodistribution in Sprague-Dawley rat lungs assessed per gram of tissue at 1 MBq, iv after 0.25 hrs; assay type: ADME, organism-based; conditions: in vivo; procedure, shortened: as §1
Lung [10] = assay: Biodistribution in Sprague-Dawley rat lungs assessed per gram of tissue at 1 MBq, iv after 0.5 hrs; assay type: ADME, organism-based; conditions: in vivo; procedure, shortened: as §1
Lung [11] = assay: Biodistribution in Sprague-Dawley rat lungs assessed per gram of tissue at 1 MBq, iv after 1 hr; assay type: ADME, organism-based; conditions: in vivo; procedure, shortened: as §1
Lung [12] = assay: Biodistribution in Sprague-Dawley rat lungs assessed per gram of tissue at 1 MBq, iv after 4 hrs; assay type: ADME, organism-based; conditions: in vivo; procedure, shortened: as §1
Spleen [13] = assay: Biodistribution in Sprague-Dawley rat spleen assessed per gram of tissue at 1 MBq, iv after 0.25 hrs; assay type: ADME, organism-based; conditions: in vivo; procedure, shortened: as §1
Spleen [14] = assay: Biodistribution in Sprague-Dawley rat spleen assessed per gram of tissue at 1 MBq, iv after 0.5 hrs; assay type: ADME, organism-based; conditions: in vivo; procedure, shortened: as §1
Spleen [15] = assay: Biodistribution in Sprague-Dawley rat spleen assessed per gram of tissue at 1 MBq, iv after 1 hr; assay type: ADME, organism-based; conditions: in vivo; procedure, shortened: as §1
Spleen [16] = assay: Biodistribution in Sprague-Dawley rat spleen assessed per gram of tissue at 1 MBq, iv after 4 hrs; assay type: ADME, organism-based; conditions: in vivo; procedure, shortened: as §1
Liver [17] = assay: Biodistribution in Sprague-Dawley rat liver assessed per gram of tissue at 1 MBq, iv after 0.25 hrs; assay type: ADME, organism-based; conditions: in vivo; procedure, shortened: as §1
Liver [18] = assay: Biodistribution in Sprague-Dawley rat liver assessed per gram of tissue at 1 MBq, iv after 0.5 hrs; assay type: ADME, organism-based; conditions: in vivo; procedure, shortened: as §1
Liver [19] = assay: Biodistribution in Sprague-Dawley rat liver assessed per gram of tissue at 1 MBq, iv after 1 hr; assay type: ADME, organism-based; conditions: in vivo; procedure, shortened: as §1
Liver [20] = assay: Biodistribution in Sprague-Dawley rat liver assessed per gram of tissue at 1 MBq, iv after 4 hrs; assay type: ADME, organism-based; conditions: in vivo; procedure, shortened: as §1
Adrenal [21] = assay: Biodistribution in Sprague-Dawley rat adrenals assessed per gram of tissue at 1 MBq, iv after 0.25 hrs; assay type: ADME, organism-based, Adrenal tissue; conditions: in vivo; procedure, shortened: as §1
Adrenal [22] = assay: Biodistribution in Sprague-Dawley rat adrenals assessed per gram of tissue at 1 MBq, iv after 0.5 hrs; assay type: ADME, organism-based, Adrenal tissue; conditions: in vivo; procedure, shortened: as §1
Adrenal [23] = assay: Biodistribution in Sprague-Dawley rat adrenals assessed per gram of tissue at 1 MBq, iv after 1 hr; assay type: ADME, organism-based, Adrenal tissue; conditions: in vivo; procedure, shortened: as §1
Adrenal [24] = assay: Biodistribution in Sprague-Dawley rat adrenals assessed per gram of tissue at 1 MBq, iv after 4 hrs; assay type: ADME, organism-based, Adrenal tissue; conditions: in vivo; procedure, shortened: as §1
[25] = Biodistribution in Sprague-Dawley rat testis assessed per gram of tissue at 1 MBq, iv after 0.25 hrs; assay type: ADME, organism-based; conditions: in vivo; procedure, shortened: as §1
[26] = Biodistribution in Sprague-Dawley rat testis assessed per gram of tissue at 1 MBq, iv after 0.5 hrs; assay type: ADME, organism-based; conditions: in vivo; procedure, shortened: as §1
[27] = Biodistribution in Sprague-Dawley rat testis assessed per gram of tissue at 1 MBq, iv after 1 hr; assay type: ADME, organism-based; conditions: in vivo; procedure, shortened: as §1
[28] = Biodistribution in Sprague-Dawley rat testis assessed per gram of tissue at 1 MBq, iv after 4 hrs; assay type: ADME, organism-based; conditions: in vivo; procedure, shortened: as §1
[29] = Ratio of drug level in olfactory bulb to blood in Sprague-Dawley rat at 1 MBq, iv; assay type: ADME
Procedure, shortened: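 Same rat biodistribution as above: 1 MBq iv by tail vein, n = 4 per time point, 0.25-4 h, gamma counting as %ID/g. Ratio is the olfactory bulb radioactivity concentration divided by the blood concentration at each time.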

Femur [30] = assay: Biodistribution in Sprague-Dawley rat femur at 1 MBq, iv after 0.25 hrs; assay type: ADME, organism-based; conditions: in vivo; procedure, shortened: as §1
Femur [31] = assay: Biodistribution in Sprague-Dawley rat femur at 1 MBq, iv after 4 hrs; assay type: ADME, organism-based; conditions: in vivo; procedure, shortened: as §1
[32] = Metabolic stability in Sprague-Dawley rat plasma assessed as drug remaining at 30 MBq after 4 hrs by Radio-HPLC analysis; assay type: ADME, cell-free; conditions: read-out: Stability
Procedure, shortened: (§2)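 Rats received 30 MBq tracer and were sampled at 0.25, 0.5, 1 and 4 h. Plasma was diluted with water containing unlabeled carrier and KF and injected directly. Frontal cortex or olfactory bulb was sonicated in acetonitrile/water 1:1 with carrier and KF, centrifuged, and the supernatant diluted. Radio-HPLC used a precolumn switched to C18 with a CH3CN/0.05 M sodium acetate pH 5.5 gradient. Result is % parent remaining.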

[33] = Metabolic stability in Sprague-Dawley rat frontal cortex assessed as drug remaining at 30 MBq after 0.25 hrs by Radio-HPLC analysis; assay type: ADME, tissue-based; conditions: read-out: Stability; procedure, shortened: as §2
[34] = Metabolic stability in Sprague-Dawley rat frontal cortex assessed as drug remaining at 30 MBq after 4 hrs by Radio-HPLC analysis; assay type: ADME, tissue-based; conditions: read-out: Stability; procedure, shortened: as §2
[35] = Metabolic stability in Sprague-Dawley rat olfactory bulb assessed as drug remaining at 30 MBq after 0.25 hrs by Radio-HPLC analysis; assay type: ADME, tissue-based; conditions: read-out: Stability; procedure, shortened: as §2
[36] = Metabolic stability in Sprague-Dawley rat olfactory bulb assessed as drug remaining at 30 MBq after 4 hrs by Radio-HPLC analysis; assay type: ADME, tissue-based; conditions: read-out: Stability; procedure, shortened: as §2
Blood [37] = assay: Biodistribution in Sprague-Dawley rat blood at 1 MBq, iv after 0.25 hrs; assay type: ADME, organism-based; conditions: in vivo; procedure, shortened: as §1
Blood [38] = assay: Biodistribution in Sprague-Dawley rat blood at 1 MBq, iv after 4 hrs; assay type: ADME, organism-based; conditions: in vivo; procedure, shortened: as §1
[39] = Metabolic stability in Sprague-Dawley rat plasma assessed as drug remaining at 30 MBq after 0.25 hrs by Radio-HPLC analysis; assay type: ADME, cell-free; conditions: read-out: Stability; procedure, shortened: as §2
[40] = Lipophilicity, log p at pH 7.5; assay type: physicochemical; conditions: buffer
Procedure, shortened: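 RP-HPLC on a C18 column with methanol/0.1 M phosphate buffer pH 7.5 (60/40) at 1 mL/min. Samples were dissolved in methanol. log P7.5 was estimated by comparing retention time with that of reference compounds of known log P.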

Translocator protein [41] = target: T1, Translocator protein (Rattus norvegicus, UniProt P16257); assay: Displacement of [3H]PK11195 from peripheral benzodiazepine receptor in rat kidney membrane; assay type: cell membranes
T1 sequence (P16257 whole entry, looked up): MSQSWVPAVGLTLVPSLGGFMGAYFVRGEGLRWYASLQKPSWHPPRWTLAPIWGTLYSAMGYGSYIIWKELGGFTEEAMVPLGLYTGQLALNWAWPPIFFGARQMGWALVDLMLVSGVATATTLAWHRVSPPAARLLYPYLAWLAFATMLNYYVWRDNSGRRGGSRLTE

Translocator protein [42] = target: T1, Translocator protein; assay: Displacement of [3H]Ro 5-4864 from peripheral benzodiazepine receptor in rat kidney membrane; assay type: cell membranes
[43] = Displacement of [3H]flumazenil from central benzodiazepine receptor in rat brain cortex membrane; assay type: cell membranes
Procedure, shortened: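 Rat brain cortex membranes (100-150 µg protein) were incubated in triplicate at 25 °C for 45 min with [3H]flumazenil (2 nM) and 7 ligand concentrations (10^-10 to 10^-5 M). Nonspecific binding was set with flumazenil 20 µM. Assays were filtered, washed with ice-cold Tris/HCl pH 7.4 and counted. Ki was derived from IC50 by Cheng-Prusoff.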

Compound | Drug uptake (Kidney [1]) [%ID] | Drug uptake (Kidney [2]) [%ID] | Drug uptake (Kidney [3]) [%ID] | Drug uptake (Kidney [4]) [%ID] | Drug uptake (Heart [5]) [%ID] | Drug uptake (Heart [6]) [%ID] | Drug uptake (Heart [7]) [%ID] | Drug uptake (Heart [8]) [%ID] | Drug uptake (Lung [9]) [%ID] | Drug uptake (Lung [10]) [%ID] | Drug uptake (Lung [11]) [%ID] | Drug uptake (Lung [12]) [%ID] | Drug uptake (Spleen [13]) [%ID] | Drug uptake (Spleen [14]) [%ID] | Drug uptake (Spleen [15]) [%ID] | Drug uptake (Spleen [16]) [%ID] | Drug uptake (Liver [17]) [%ID] | Drug uptake (Liver [18]) [%ID] | Drug uptake (Liver [19]) [%ID] | Drug uptake (Liver [20]) [%ID] | further results
CCN(CC)C(=O)Cc1c(-c2ccc(OCC[18F])cc2)nc2ccc(Cl)cn12 | 3.3 | 3.2 | 2.7 | 1.3 | 4.3 | 4.4 | 4.6 | 2.8 | 14.3 | 12.1 | 11.6 | 8.1 | 4.5 | 3.9 | 3.4 | 1.9 | 0.63 | 0.52 | 0.35 | 0.29 | Drug uptake (Adrenal [21]): 6.7 %ID; Drug uptake (Adrenal [22]): 7.9 %ID; Drug uptake (Adrenal [23]): 7.3 %ID; Drug uptake (Adrenal [24]): 7.1 %ID; Drug uptake [25]: 0.17 %ID; Drug uptake [26]: 0.23 %ID; Drug uptake [27]: 0.31 %ID; Drug uptake [28]: 0.42 %ID; Kp [29]: 2; Drug uptake (Femur [30]): 0.4 % ID/g; Drug uptake (Femur [31]): 0.7 % ID/g; remaining at 4 h [32]: < 1%; remaining at 0.25 h [33]: 55%; remaining at 4 h [34]: 10%; remaining at 0.25 h [35]: 80%; remaining at 4 h [36]: 40%
CCN(CC)C(=O)Cc1c(-c2ccc(OCCC[18F])cc2)nc2ccc(Cl)cn12 | 4.3 | 5 | 3.7 | 1.8 | 7.8 | 8.3 | 6.4 | 2.9 | 12.3 | 7.7 | 4.1 | 2.2 | 5.5 | 6 | 4.5 | 2.5 | 1.08 | 0.79 | 0.61 | 0.3 | Drug uptake (Adrenal [21]): 8.5 %ID; Drug uptake (Adrenal [22]): 11.8 %ID; Drug uptake (Adrenal [23]): 9.6 %ID; Drug uptake (Adrenal [24]): 11.4 %ID; Drug uptake [25]: 0.33 %ID; Drug uptake [26]: 0.43 %ID; Drug uptake [27]: 0.41 %ID; Drug uptake [28]: 0.53 %ID; Drug uptake (Blood [37]): 0.3 % ID/g; Drug uptake (Blood [38]): 0.1 % ID/g; Drug uptake (Femur [30]): 0.6 % ID/g; Drug uptake (Femur [31]): 2.2 % ID/g; remaining at 0.25 h [39]: 10%; remaining at 0.25 h [33]: 55%; remaining at 4 h [34]: 30%
CCN(CC)C(=O)Cc1c(-c2ccc(OCCF)cc2)nc2ccc(Cl)cn12 | – | – | – | – | – | – | – | – | – | – | – | – | – | – | – | – | – | – | – | – | logD [40]: 2.7; Ki (Translocator protein [41]): 5.8 nM; Ki (Translocator protein [42]): 3.3 nM; Ki [43]: 790 nM
CCN(CC)C(=O)Cc1c(-c2ccc(OCCCF)cc2)nc2ccc(Cl)cn12 | – | – | – | – | – | – | – | – | – | – | – | – | – | – | – | – | – | – | – | – | logD [40]: 3.2; Ki (Translocator protein [41]): 3.7 nM; Ki (Translocator protein [42]): 4.2 nM; Ki [43]: 800 nM
